This is a sample that favours compounds with a hit; in the whole collection about 3.1% have one here.
miR-122 sensor = miR-122 Renilla sensor signal increase in Huh7, primary screen, miR-122 inhibitor project, cell-based, single point, plate reader; Huh7 miR-122 Renilla luciferase sensor, 48 h; neutral wells = 0, positive control = 100; activation (reporter increase), % at 12.5 µM; 340,000 tested, 0.3% active; AID 602342, 2012;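 active means mean replicate activation score at least 90 and every replicate individually at or above 90; inconclusive means only one of the two criteria met; inactive means neither criterion met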;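 further: higher luciferase means less miR-122 activity so hits act as miR-122 inhibitors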
GSIS activator = GLuc luminescence reporter in INS-1E cells, primary screen for activators of glucose-dependent secretion of insulin; activation, % at 16.6 µM; INS-1E GLuc reporter insulin secretion, 2-3 h; 370,000 tested, 0.61% active;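 active means lowest replicate activation of at least 40%, so every replicate reaches that level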
rRNA inh HTS = reduced GFP signal of wild-type E. coli, primary screen, bacterial rRNA inhibitor project, GFP/RFP fluorescence, OD600, single point. GFP signal change (wild-type ribosome), % (concentration not given with the values). 350,000 tested, 1.6% active. AID 720706, 2013. E. coli WT GFP vs humanized-ribosome RFP mutants, 24 h; hits give low values; DMSO median 0, no signal -100;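 active means significant combined selectivity score with lowered wild-type GFP, culture density cut under 30%, mutant RFP and density less affected; inactive means any of these conditions unmet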
Cneo AK release = Cryptococcus neoformans cell lysis inducers, primary screen, AK release luminescence, single concentration; C. neoformans lysis, adenylate kinase release luminescence, 4 h; normalised: neutral wells 0, clomiphene wells 100; lysis activity, % at 15 µM; 360,000 tested, 0.2% active; AID 651654, 2012;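 active means mean lysis activity across replicates of at least 80%, whatever share of replicates individually reach that level; inactive means mean lysis activity below 80%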
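Material – log-phase Cryptococcus neoformans yeast cells · Input – 5 × 10^6 yeast cells/mL · Medium – fresh YPD growth medium · Doses – single compound concentration per well · Timing – static 4 h at 37 °C with compound, 1 h detection · Detection – adenylate kinase release luminescence · Read-out – signal increase indicating cell lysis · Control set – Clomiphene as positive lysis control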
Env fusion inh = inhibitors of HIV-1 Env-driven cell-cell fusion, primary screen, HeLa-JRFL effector, CEM21 target cells, luciferase; 360,000 tested, 1.1% active; inhibition, % at 12.3 µM;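 active means mean replicate inhibition score of at least 50 and every replicate individually at or above 50; inconclusive means only one of the two criteria met; inactive means mean below 50 and not all replicates reaching 50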
CFTR F508del cor = F508del CFTR correction, initial screen, CFBE line, single point; activity (quench increase), % at 7.58 µM; CFBE cells, YFP halide quenching; stimulated with forskolin plus potentiator P3; % fluorescence drop versus neutral controls; 350,000 tested, 0.36% active; AID 720511, 2013;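 active means mean added fluorescence quench of at least 8% versus neutral control, with both replicates also reaching 8%; inconclusive means only one of the mean or replicate conditions met; inactive means mean below 8% and not both replicates reaching 8%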;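 further: cells transiently co-express mutant CFTR-F508del with the halide-sensitive YFP; corrector assay measuring rescue of mutant channel to the surface after 24 h compound exposure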
AID977621 = growth inhibition of wild-type GFP E. coli, dose response, H69 mutant RFP, cherry-pick. activity change, negative = inhibition at 50 µM. shares compounds with rRNA inh HTS. 1,900 tested, under 10 active. E. coli wild-type GFP strain growth, fluorescence, 24 h;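 active means Wild-type ribosome reporter drop at least double the humanized mutant ribosome reporter drop, growth loss under a set limit; inconclusive means no clear call, values can overlap the other calls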;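 further: wild-type GFP and H69 mutant RFP strains grown together 50/50 in each well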
AID977628 = E. coli growth inhibition, wild-type GFP versus h24 humanized RFP strain, dose response, h24 mutant RFP vs wild-type GFP, cherry-pick. activity change, negative = inhibition at 50 µM. shares compounds with rRNA inh HTS. E. coli WT GFP strain growth, fluorescence, 24 h. 1,900 tested, under 10 active;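 active means compound lowering the normal-ribosome reporter at least twice as much as the humanized-ribosome reporter, growth loss under a set limit; inconclusive means no clear call, values can overlap the other calls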;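 further: wild-type GFP and h24 humanized RFP strains co-cultured 1 to 1 per well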
Of the large screens only hits and unclear results are named; the others gave an inactive call (follow-up assays come after a bar, where shown).

CCCn1nnnc1NCc1ccccc1OCc1cccs1	rRNA inh HTS -20 (no result: Env fusion inh) | AID977621 inactive
CCC(CO)Oc1cc(NC(=O)c2ccccc2F)c2ncn(C(C)C)c2c1 (centres undefined)	rRNA inh HTS -20 | AID977628 inconclusive
C[C@@H]1CCCCO[C@@H](CN(C)C(=O)NC2CCCCC2)[C@H](C)CN([C@H](C)CO)C(=O)c2cc(NS(=O)(=O)c3cccs3)ccc2O1	none
O=C(CSc1ccccc1)Nc1cccc(NC(=O)c2ccco2)c1	rRNA inh HTS -21 (no result: Env fusion inh) | AID977621 inconclusive
O=C(NCc1ccccc1)C1C(=O)Nc2ccccc2C(=O)N1c1ccc2c(c1)OCCO2 (centres undefined)	rRNA inh HTS -17 (no result: miR-122 sensor, Cneo AK release) | AID977621 inactive | AID977628 inactive
CCCOC(=O)c1ccc(NC(=O)c2nc3nc(C)cc(C)n3n2)cc1	rRNA inh HTS -23 | AID977621 inactive | AID977628 inactive
Cc1cc(SCC(=O)c2cccs2)n2nc(C)c(-c3ccc(Cl)cc3)c2n1	rRNA inh HTS -31 (no result: miR-122 sensor, Cneo AK release, CFTR F508del cor) | AID977621 inactive | AID977628 inactive
Cc1nn2c(NCc3ccccn3)cc(C(C)C)nc2c1-c1ccccc1	rRNA inh HTS -21 (no result: miR-122 sensor, Cneo AK release) | AID977628 inactive
O=C(c1ccc2c(c1)OCO2)N1CC(=O)N2[C@H](C1)[C@@H](c1ccc(C#CC3CCCC3)cc1)[C@@H]2CO	none (no result: miR-122 sensor, Cneo AK release, Env fusion inh, CFTR F508del cor)
COC(=O)c1sccc1NC(=O)CNC(=O)c1ccccc1	rRNA inh HTS -23 (no result: miR-122 sensor, Cneo AK release) | AID977621 inactive | AID977628 inactive
CCOC(=O)Nc1ccc2c(c1)C(=NO)c1ccccc1-2	none (no result: miR-122 sensor, Cneo AK release)
C[C@@H]1CN([C@@H](C)CO)C(=O)c2cc(C#CC3CCCC3)cnc2O[C@H]1CN(C)C(=O)c1ccncc1	none
NS(=O)(=O)c1ccc(CCNC(=O)CCCCCNc2nc(=S)[nH]c3ccccc23)cc1	rRNA inh HTS -22 (no result: miR-122 sensor, Cneo AK release) | AID977621 inactive | AID977628 inactive
CN1C(=O)c2cc(NC(=O)NC3CCCC3)ccc2OC[C@H]2O[C@H](CC(=O)NC3CCC3)CC[C@@H]21	none
COc1ccc(NC(=O)Nc2ccc3c(c2)C(=O)N([C@H](C)CO)C[C@H](C)[C@H](CN(C)C(=O)Nc2cccc4ccccc24)OCCCC[C@@H](C)O3)cc1	none
C[C@H](CO)N1C[C@H](C)[C@@H](CN(C)Cc2ccc(-c3ccccc3)cc2)Oc2c(NC(=O)Nc3cccc4ccccc34)cccc2C1=O	none (no result: Cneo AK release)
O=[N+]([O-])c1cccc(NC(=S)NCc2ccncc2)c1	none (no result: miR-122 sensor, Cneo AK release)
CC(=O)N1CCN(c2nc(-c3cccs3)nc3ccccc23)CC1	GSIS activator 41, rRNA inh HTS -24 (no result: miR-122 sensor, Cneo AK release) | AID977621 inactive
C[C@@H]1CN([C@H](C)CO)C(=O)c2cc(NS(=O)(=O)c3cccs3)ccc2O[C@H]1CN(C)C(=O)Nc1ccccc1	none
CC/C(O)=C1\C(=O)CCCC1=NCCc1c(C)[nH]c2ccc(C)cc12	none
O=[N+]([O-])c1ccc(O)c(C=Nc2ccc3c(c2)OCO3)c1	none
O=C1N2c3ccccc3CCc3cccc(c32)C1(O)C(F)(F)F (centres undefined)	rRNA inh HTS -17 (no result: Env fusion inh) | AID977621 inactive
CS(=O)(=O)N1[C@H](CO)[C@@H](c2ccccc2-c2ccccc2F)[C@@H]1C#N	none (no result: miR-122 sensor, Cneo AK release, Env fusion inh)
O=S(=O)(c1ccc(F)cc1)N1CC[C@H]2[C@H](CO)Nc3ccc(-c4ccc(F)cc4)cc3[C@H]21	none (no result: Env fusion inh)
O=C(Nc1ccc2c(c1)[C@@H]1C[C@@H](CC(=O)N3CCOCC3)O[C@@H](CO)[C@@H]1O2)Nc1ccccc1F	none
O=C(c1ccccc1)C1CN(Cc2ccccc2)CCC1(O)c1ccccc1 (centres undefined)	rRNA inh HTS -18 | AID977621 inactive
COc1ccc(NC(=O)Nc2ccc3c(c2)C(=O)N([C@@H](C)CO)C[C@@H](C)[C@@H](CN(C)C(=O)Nc2cccc4ccccc24)OCCCC[C@H](C)O3)cc1	none
Cn1c(=O)c2c(-c3ccccc3)n(-c3cc([N+](=O)[O-])ccc3N)cc2n(C)c1=O	rRNA inh HTS -14 | AID977621 inactive | AID977628 inactive
CC(C)Sc1sc(C(=O)O)c(-c2ccc(Cl)cc2)c1C#N	rRNA inh HTS -43 (no result: miR-122 sensor, Cneo AK release) | AID977621 inactive
Cc1ccc(NC(=O)Nc2nnc(CSCCOc3ccc(Cl)cc3)s2)cc1	none (no result: miR-122 sensor, GSIS activator, rRNA inh HTS, Cneo AK release, CFTR F508del cor)
COc1ccc(NC(=O)CCC(=O)c2cccs2)cc1S(=O)(=O)Nc1ccc(Cl)cc1	miR-122 sensor 322, rRNA inh HTS -19 (no result: Cneo AK release, CFTR F508del cor) | AID977621 inactive
C[C@H](CO)N1C[C@H](C)[C@@H](CN(C)C(=O)Nc2cccc3ccccc23)Oc2ccc(NC(=O)Nc3ccc(C(F)(F)F)cc3)cc2CC1=O	none
Cc1cccc(C(=O)NCC(=O)NCCSc2ccc(Br)cc2)c1	rRNA inh HTS -22 | AID977621 inactive
CC[C@H]1CC=CC[C@@H](C)Oc2ccccc2C(=O)N(C)[C@H](C(C)C)C(=O)N1 (mixture of isomers)	none (no result: miR-122 sensor, Cneo AK release, Env fusion inh, CFTR F508del cor)
O=C(NCCSc1ccc(Br)cc1)c1ccccc1	none (no result: miR-122 sensor, Cneo AK release)
Cc1cc(OCC(=O)N(Cc2ccco2)C2CCS(=O)(=O)C2)ccc1Cl (centres undefined)	rRNA inh HTS -19 | AID977621 inconclusive
CCOC(=O)CN1C(=O)C(CC)Oc2ccc(Cl)cc21 (centres undefined)	rRNA inh HTS -30 (no result: Env fusion inh) | AID977621 inactive | AID977628 inactive
C[C@H](CO)N1C[C@H](C)[C@@H](CN(C)S(=O)(=O)c2cn(C)cn2)OCCCC[C@H](C)Oc2ccc(NC(=O)c3ccccc3)cc2C1=O	none
c1cc2cc(-c3c(-c4ccc5c(c4)OCO5)noc3-c3ccsc3)ccc2[nH]1	rRNA inh HTS -13 | AID977621 inactive | AID977628 inactive
Cc1ccc(C)c(NS(=O)(=O)c2ccc(-c3cnc(C4CC4)o3)cc2)c1	none (no result: miR-122 sensor)
C[C@H](CO)N1C[C@H](C)[C@@H](CN(C)S(=O)(=O)c2ccc(Cl)cc2)Oc2ccc(NC(=O)Nc3ccc(C(F)(F)F)cc3)cc2CC1=O	none (no result: Cneo AK release)
Cn1c(=O)c2c(nc(SCC(=O)NCc3ccc4c(c3)OCO4)n2Cc2ccccc2)n(C)c1=O	none (no result: GSIS activator, rRNA inh HTS, Env fusion inh, CFTR F508del cor)
COc1ccccc1C1CCN(C(=O)c2ccco2)CC1	rRNA inh HTS -23 | AID977621 inactive | AID977628 inconclusive
O=C(C1=C[C@H](c2ccc(C(F)(F)F)cc2)C[C@H](OCCCCO)O1)N1CCCCCCC1	none (no result: miR-122 sensor, GSIS activator, rRNA inh HTS)
